For 14 compounds, inhibition, XI50 (mole fraction) and Inhibition results are on record in ChEMBL document CHEMBL1147679, “Differential inhibition of group IVA and group VIA phospholipases A2 by 2-oxoamides” (2006).

The target in experiment [1] is T1, 85/88 kDa calcium-independent phospholipase A2 (Homo sapiens) (UniProt O60733).
T1 sequence (whole entry): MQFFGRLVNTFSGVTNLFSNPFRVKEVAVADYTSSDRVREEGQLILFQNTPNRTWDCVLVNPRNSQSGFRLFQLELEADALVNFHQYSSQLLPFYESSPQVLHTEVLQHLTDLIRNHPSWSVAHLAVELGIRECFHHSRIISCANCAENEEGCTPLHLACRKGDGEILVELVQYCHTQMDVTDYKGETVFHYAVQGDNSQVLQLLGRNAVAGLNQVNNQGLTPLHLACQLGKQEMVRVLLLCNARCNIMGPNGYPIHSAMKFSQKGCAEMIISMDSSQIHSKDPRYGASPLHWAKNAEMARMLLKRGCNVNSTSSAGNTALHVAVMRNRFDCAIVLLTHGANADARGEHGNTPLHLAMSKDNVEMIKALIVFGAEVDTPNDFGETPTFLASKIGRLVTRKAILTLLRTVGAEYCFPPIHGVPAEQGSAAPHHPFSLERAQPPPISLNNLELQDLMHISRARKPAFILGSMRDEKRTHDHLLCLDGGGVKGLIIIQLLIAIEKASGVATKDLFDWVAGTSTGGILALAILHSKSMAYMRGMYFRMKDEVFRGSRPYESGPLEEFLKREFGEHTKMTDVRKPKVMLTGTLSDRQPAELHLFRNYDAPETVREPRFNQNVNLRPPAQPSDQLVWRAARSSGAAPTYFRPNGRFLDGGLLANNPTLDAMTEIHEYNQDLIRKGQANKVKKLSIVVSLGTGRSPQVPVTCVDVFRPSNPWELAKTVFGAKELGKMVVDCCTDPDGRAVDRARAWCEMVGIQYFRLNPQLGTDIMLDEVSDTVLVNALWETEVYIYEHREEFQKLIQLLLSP
The experiment in a line: Inhibition of group 6A iPLA2 at 0.091 mole fraction. In a few lines: (§1)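 Recombinant human GVIA-2 iPLA2 (His-tagged) was expressed in Sf9 cells by baculovirus and purified on Ni-NTA. Enzyme (190 ng) acted on mixed micelles of 100 µM DPPC with [14C]-palmitoyl PC tracer and 400 µM Triton X-100, in HEPES pH 7.5 with EDTA, DTT and ATP and 1% DMSO. Runs were 30 min at 40 °C, read by modified Dole assay. XI(50) (mole fraction) came from a logarithmic or linear fit; highest dose 0.091 mole fraction.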

Experiment [2] addresses T2, Cytosolic phospholipase A2 (Homo sapiens) (UniProt P47712).
T2 sequence (whole entry): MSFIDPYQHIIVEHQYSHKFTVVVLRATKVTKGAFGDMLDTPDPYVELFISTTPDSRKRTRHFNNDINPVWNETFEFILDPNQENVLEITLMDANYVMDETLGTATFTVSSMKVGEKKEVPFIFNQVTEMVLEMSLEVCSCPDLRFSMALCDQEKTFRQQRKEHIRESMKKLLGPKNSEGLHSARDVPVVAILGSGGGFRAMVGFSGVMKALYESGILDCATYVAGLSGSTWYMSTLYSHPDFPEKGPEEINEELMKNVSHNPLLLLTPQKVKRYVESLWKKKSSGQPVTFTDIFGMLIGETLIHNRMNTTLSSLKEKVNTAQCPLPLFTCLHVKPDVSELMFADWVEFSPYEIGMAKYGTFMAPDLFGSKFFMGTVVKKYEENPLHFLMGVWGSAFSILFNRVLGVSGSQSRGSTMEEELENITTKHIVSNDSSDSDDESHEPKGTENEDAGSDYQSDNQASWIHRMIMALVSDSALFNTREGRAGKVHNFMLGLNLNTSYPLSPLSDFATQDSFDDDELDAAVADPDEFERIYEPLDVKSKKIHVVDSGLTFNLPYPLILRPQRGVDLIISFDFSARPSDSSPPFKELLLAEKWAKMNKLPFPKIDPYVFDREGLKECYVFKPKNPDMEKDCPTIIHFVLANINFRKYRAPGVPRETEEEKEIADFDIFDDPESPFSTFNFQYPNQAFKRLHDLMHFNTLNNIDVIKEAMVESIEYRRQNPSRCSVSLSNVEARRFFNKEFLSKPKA
As to the kind of experiment: Inhibition of group 4A cPLA2. In a few lines:
(§2)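 Native human GIVA cPLA2 (10 ng) was assayed in 100 mM HEPES pH 7.5 with 80 µM CaCl2, 0.1 mg/mL fatty-acid-free BSA and 2 mM DTT. Substrate was 97 µM 1-palmitoyl-2-[14C]-arachidonoyl PC with 3 µM PIP2 and 400 µM Triton X-100 micelles, plus 1% DMSO. Runs were 30 min at 40 °C, read by modified Dole assay. Potency is XI(50) in surface mole fraction; highest dose 0.091 mole fraction.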

Experiment [3] concerns the target T1, 85/88 kDa calcium-independent phospholipase A2 (Homo sapiens). The experiment in a line: Inhibition of group 6A iPLA2. In a few lines: as §1
Another experiment concerns RAW264.7. The experiment in a line: Inhibition of LPS-stimulated prostaglandin PGE2 production in mouse RAW 264.7 macrophage-like cell line. The class given is functional. In short, it runs like this:
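RAW 264.7 cells in DMEM/10% FCS were plated at 5×10^5 per well, allowed to adhere 24 h, then held serum-free 18 h. Inhibitors, in DMSO (<0.5% v/v) diluted into serum-free medium, were added 30 min before 100 ng/mL E. coli 0111:B4 LPS for 24 h. Medium PGE2 was quantified by LC-MS (negative ESI, MRM) against a deuterated PGE2 internal standard.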

In experiment [4] the target is T2, Cytosolic phospholipase A2 (Homo sapiens). The experiment in a line: Inhibition of group 4A cPLA2 at 0.091 mole fraction. In short, it runs like this: as §2
Experiment [5] has as its target T1, 85/88 kDa calcium-independent phospholipase A2 (Homo sapiens). As to the kind of experiment: Inhibition of group 6A iPLA2 at 0.02 mole fraction.
The target in experiment [6] is T2, Cytosolic phospholipase A2 (Homo sapiens). The experiment in a line: Inhibition of group 4A cPLA2 at 0.01 mole fraction.

Each structure is given as a SMILES string. Calls of active or inactive are those of the source. The rule behind the calls is not given here.

`CCCCCCCC/C=C\CCCCCCCC(=O)C(=O)NCCCC(=O)O`: the inhibition (usually the change of the read-out against control, counted positive when it falls) in experiment [1] amounted to 0%. In experiment [2], this compound returned an XI50 (mole fraction) of 0.011.
Turning to `CCCCCCCCCCCCCCC(=O)C(=O)N[C@@H](/C=C/C(=O)OC)CCCC`, the figures for the XI50 (mole fraction) in experiment [3] and in experiment [2] were 0.032 and 0.018, respectively. Also, the Inhibition – broadly, the drop in the measured response relative to a control, in per cent – with RAW264.7 is on record as 40%.
As to `O=C(O)CCCNC(=O)C(=O)CCCCc1ccccc1`, the inhibition in experiment [1] and in experiment [4] was 0% in each case.
Turning to `CCCCCCCCCCCCCCC(=O)C(=O)N[C@H](/C=C/C(=O)O)CCCC`, in experiment [1], the inhibition stood at 0%. Besides, the XI50 (mole fraction) in experiment [2] stood at 0.003.
As to `CCCCCCCCCCCCCCC(=O)C(=O)NCCCCCC`, the inhibition in experiment [5] is 25%; in experiment [6], 0%.
Turning to `CCCCCCCCCCCCCCC(=O)C(=O)NCCCC(=O)O`, the inhibition in experiment [1] stood at 0%. The compound further had an XI50 (mole fraction) in experiment [2] of 0.017.
As to `CCCCCCCC/C=C\CCCCCCCC(=O)C(=O)NCCCC(=O)OC`, the results for the XI50 (mole fraction) in experiment [3] and in experiment [2] were 0.067 and 0.012, respectively. In the experiment on RAW264.7, this compound had an Inhibition of 40%.
For `COC(=O)CCCNC(=O)C(=O)CCCc1ccccc1`, the inhibition in experiment [1] and in experiment [4] was 0% each time.
In the case of `CCCCCCCCCCCCCCCCNC(=O)C(=O)CC`, the inhibition came to 25% in experiment [5] and 0% in experiment [6].
Take `CCCCCCCCCCCCCCC(=O)C(=O)NCCCC(=O)OC`: the values for the inhibition in experiment [1] and in experiment [4] were 25% and 0%, respectively. In the experiment with RAW264.7, the inhibition result is “inactive”.
For the compound `NC(=O)C(=O)CCCCc1ccccc1`, the inhibition in experiment [1] and in experiment [4] was 0% in each case.
For the compound `O=C(O)CCCNC(=O)C(=O)CCCc1ccccc1`, the inhibition in experiment [1] and in experiment [4] was 0% throughout.
For `COC(=O)CCCNC(=O)C(=O)CCCCc1ccccc1`, the inhibition in experiment [1] and in experiment [4] was 0% each time.
For `CCCCCCCCCCCCCC(=O)C(N)=O`, the inhibition in experiment [5] and in experiment [6] was 0% throughout.
